Experimental data as given in ChEMBL document CHEMBL1140167, “Meroditerpenoids from the brown alga Sargassum siliquastrum” (J Nat Prod, 2008).
In brackets after ≈: the same amount, converted by molar mass. One block for each compound: values may come before it.

Tests used:
[1] = molecular target: Isocitrate lyase (Candida albicans, UniProt Q9P8Q7); test: Inhibition of Candida albicans isocitrate lyase
[2] = Inhibition of Staphylococcus aureus sortase A
[3] = system: Radical scavenging activity; test: Antioxidant activity assessed as DPPH radical scavenging activity; assay type: functional
Outline: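 DPPH radical-scavenging test; activity expressed as RC50, reported in µg/mL.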

Sequence of Isocitrate lyase (Q9P8Q7 whole entry): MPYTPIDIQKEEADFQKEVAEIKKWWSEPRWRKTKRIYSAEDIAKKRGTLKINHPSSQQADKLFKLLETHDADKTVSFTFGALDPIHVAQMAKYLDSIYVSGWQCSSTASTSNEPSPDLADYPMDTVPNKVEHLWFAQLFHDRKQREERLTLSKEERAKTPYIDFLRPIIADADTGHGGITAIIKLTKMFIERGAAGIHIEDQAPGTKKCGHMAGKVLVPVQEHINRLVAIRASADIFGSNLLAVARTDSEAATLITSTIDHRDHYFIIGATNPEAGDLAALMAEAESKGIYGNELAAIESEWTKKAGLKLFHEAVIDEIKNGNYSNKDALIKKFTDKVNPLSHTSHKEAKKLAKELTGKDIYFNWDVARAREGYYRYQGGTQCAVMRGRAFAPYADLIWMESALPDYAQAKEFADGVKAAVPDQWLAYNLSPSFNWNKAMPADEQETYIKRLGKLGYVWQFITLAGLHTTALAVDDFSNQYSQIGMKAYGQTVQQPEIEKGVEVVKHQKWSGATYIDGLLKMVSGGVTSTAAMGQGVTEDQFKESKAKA

SMILES: C=CC(C)(CC/C=C(\C)C[C@@H]1C=C(C)C(=O)[C@H]1C=C(C)C)Oc1ccc(O)cc1CC(=O)OC (some centres not stated)
IC50 [1]: 107 µM
IC50 [2]: > 200 µg/mL
RC50 [3]: 11.7 µg/mL

SMILES: C=CC(C)(CC/C=C(\C)CC/C=C(\C)C(=O)[C@@H](O)C=C(C)C)Oc1ccc(O)cc1CC(=O)OC (some centres not stated)
IC50 [1]: 103 µM
IC50 [2]: > 200 µg/mL
RC50 [3]: 12.6 µg/mL

SMILES: C=CC(C)(CC/C=C(\C)CCCC(C)C(O)/C=C/C(=C)C)Oc1ccc(O)cc1CC(=O)OC (configuration not stated)
IC50 [1]: 106 µM
IC50 [2]: > 200 µg/mL
RC50 [3]: 12.4 µg/mL

SMILES: C=CC(C)(CC/C=C(\C)CC/C=C(/C)[C@H](O)C(=O)C=C(C)C)Oc1ccc(O)cc1CC(=O)OC (some centres not stated)
IC50 [1]: 103 µM
IC50 [2]: > 200 µg/mL
RC50 [3]: 23.2 µg/mL

SMILES: C=CC(C)(CC/C=C(\C)CCCC(C)C(O)C(=O)C=C(C)C)Oc1ccc(O)cc1CC(=O)OC (configuration not stated)
IC50 [2]: > 200 µg/mL
RC50 [3]: 9.12 µg/mL

SMILES: COC(=O)CC1(C/C=C(\C)CC/C=C(\C)CC/C=C(\C)[C@@H](O)[C@@H](O)C=C(C)C)CC(=O)C=CC1=O (some centres not stated)
IC50 [2]: 23 µg/mL (≈ 47.3 µM)
RC50 [3]: > 300 µg/mL

SMILES: C=CC(C)(CC/C=C(\C)CC/C=C(\C)[C@@H](O)[C@H](O)C=C(C)C)Oc1ccc(O)cc1CC(=O)OC (some centres not stated) [NAHOCOL D2]
IC50 [2]: > 200 µg/mL
RC50 [3]: 12.4 µg/mL

SMILES: C=CC(C)(CC/C=C(\C)CCCC(C)[C@@H](O)C(=O)C=C(C)C)Oc1ccc(O)cc1CC(=O)OC (some centres not stated)
IC50 [2]: > 200 µg/mL
RC50 [3]: 17.2 µg/mL

SMILES: C=CC(C)(CC/C=C(\C)CC/C=C(\C)[C@H](O)C(=O)C=C(C)C)Oc1ccc(O)cc1CC(=O)OC (some centres not stated)
IC50 [1]: 103 µM
IC50 [2]: > 200 µg/mL
RC50 [3]: 14.7 µg/mL

SMILES: C=CC(C)(CC/C=C(\C)CC/C=C(\C)[C@@H](O)[C@@H](O)C=C(C)C)Oc1ccc(O)cc1CC(=O)OC (some centres not stated) [NAHOCOL D1]
IC50 [2]: > 200 µg/mL
RC50 [3]: 18.5 µg/mL

Now from value to compound, other results behind:

IC50 [1]: 112 µM
IC50 [2]: > 200 µg/mL
SMILES: CC(C)=CC(O)C(=O)/C(C)=C/CC/C(C)=C/CCC(C)(O)CCc1cc(O)cc(C)c1O (configuration not stated)
RC50 [3]: 0.24 µg/mL

IC50 [2]: > 200 µg/mL
SMILES: C=CC(C)(CC/C=C(\C)CCCC(C)C(=O)[C@H](O)C=C(C)C)Oc1ccc(O)cc1CC(=O)OC (some centres not stated) [NAHOCOL A1]
RC50 [3]: 12.7 µg/mL

IC50 [2]: 23 µg/mL (≈ 47.3 µM)
SMILES: COC(=O)Cc1cc(O)cc(C/C=C(/C)CC/C=C(\C)CC/C=C(\C)[C@@H](O)[C@@H](O)C=C(C)C)c1O [ISONAHOCOL D1]
RC50 [3]: 0.13 µg/mL

IC50 [2]: > 200 µg/mL
SMILES: C=CC(C)(CC/C=C(\C)CCCC(C)C(=O)[C@@H](O)C=C(C)C)Oc1ccc(O)cc1CC(=O)OC (some centres not stated) [NAHOCOL A]
RC50 [3]: 11.3 µg/mL

IC50 [2]: 23 µg/mL (≈ 47.5 µM)
SMILES: COC(=O)Cc1cc(O)cc(C/C=C(/C)CC/C=C(\C)CC/C=C(\C)C(=O)[C@@H](O)C=C(C)C)c1O
RC50 [3]: 0.33 µg/mL

IC50 [2]: 23 µg/mL (≈ 47.3 µM)
SMILES: COC(=O)Cc1cc(O)cc(C/C=C(\C)CC/C=C(\C)CC/C=C(\C)[C@@H](O)[C@@H](O)C=C(C)C)c1O [ISONAHOCOL D2]
RC50 [3]: 0.12 µg/mL

IC50 [1]: 117 µM
IC50 [2]: > 200 µg/mL
SMILES: CC(C)=CCC/C(=C/CC/C(C)=C/CC/C(C)=C/Cc1cc(O)cc(C)c1O)C(=O)O [SARGAHYDROQUINOIC ACID]
RC50 [3]: 0.17 µg/mL

IC50 [2]: 23 µg/mL (≈ 47.3 µM)
SMILES: COC(=O)Cc1cc(O)cc(C/C=C(/C)CCC(=O)C(C)CC/C=C(\C)C[C@H](O)C=C(C)C)c1O (some centres not stated)
RC50 [3]: 0.1 µg/mL

IC50 [2]: 23 µg/mL (≈ 47.3 µM)
SMILES: COC(=O)Cc1cc(O)cc(C/C=C(\C)CC/C=C(\C)CCCC(C)C(=O)[C@@H](O)C=C(C)C)c1O (some centres not stated)
RC50 [3]: 0.3 µg/mL

IC50 [2]: 23 µg/mL (≈ 47.5 µM)
SMILES: COC(=O)Cc1cc(O)cc(C/C=C(\C)CC/C=C(\C)CC/C=C(\C)C(=O)[C@@H](O)C=C(C)C)c1O
RC50 [3]: 0.31 µg/mL
